Assay results gathered from unrelated publications.
Target: Serine/threonine-protein kinase WNK2 (WNK2, Homo sapiens, UniProt Q9Y3S1)

`COc1ncc2cc3ccccc3nc2c1C#N` gave a remaining binding of 100% (cell-free assay; competition with immobilised ligand; 5 µM).
For `O=C(c1ccc(Nc2ncc(Cl)c(-c3ccc(Cl)s3)n2)cc1)N1CCC(N2CCCC2)CC1`, the remaining binding was 88% (binding; competition with immobilised ligand; 1 µM).
The remaining binding of `COc1ccc2c(c1)O[C@@H](c1ccc(OC)c(OC)c1)C[C@H]2NC(=O)C1(c2ccc3c(c2)OC(F)(F)O3)CC1` is reported as 84% (cell-free assay; competition with immobilised ligand; 1 µM).
With `O=C(c1ccc(Nc2ncc(Cl)c(-c3cc4ccccc4s3)n2)cc1)N1CCC(N2CCCC2)CC1` the remaining binding was 83% (binding; competition with immobilised ligand; 1 µM).
With `CCS(=O)(=O)c1cc2cc(C[C@@](O)(CC(C)(C)c3ccc(F)cc3C(N)=O)C(F)(F)F)[nH]c2cn1` the remaining binding was 46% (cell-free assay; competition with immobilised ligand; 1 µM).
The remaining binding of `CN(C)c1ncc(F)c(-c2cnn3ncccc23)n1` is reported as 82% (binding; 1 µM).
`CNC(=O)[C@@H]1CC[C@@H](n2c(-c3ccc4cnccc4c3)nc3ccc(C(=O)NCc4cccc(C(N)=O)c4)cc32)C1` has a remaining binding of 100% (binding; competition with immobilised ligand; 1 µM).
The remaining binding of `O=C(NCCCN1CCOCC1)c1ccc(Nc2ncc(Cl)c(-c3ccc(Cl)s3)n2)cc1` is reported as 92% (binding; competition with immobilised ligand; 1 µM).
`CC(C)(O)c1cncc(-c2nc3ccc(F)cc3n2C2CC2)c1` has a remaining binding of 100% (cell-free assay; competition with immobilised ligand; 1 µM).
With `O=C(NCC1CCOCC1)c1n[nH]cc1NC(=O)c1c(F)cccc1F` the remaining binding was 81% (binding; competition with immobilised ligand; 1 µM).
The remaining binding of `N[C@@H]1CCN(c2nccc(-c3cnn4ncccc34)n2)C1` is reported as 95% (binding; 1 µM).
The remaining binding of `Cc1c(NC(=O)c2cc(C(N)=O)nc3cc(F)ccc23)c(C(F)(F)F)nn1Cc1ccc(C(C)(C)C)cc1` is reported as 100% (cell-free assay; competition with immobilised ligand; 1 µM).
For `CN(C)c1nccc(-c2cnc3ncccn23)n1`, the remaining binding was 94% (binding; 1 µM).
The remaining binding of `CCC(=N\O)/C(C)=C/c1ccc(F)cc1` is reported as 80% (cell-free assay; competition with immobilised ligand; 1 µM).
`CC1CCCN1c1nccc(-c2cnn3ncccc23)n1` (centres unmarked) has a remaining binding of 100% (binding; 1 µM).
`C[C@@H](c1ccc(-n2cnc3c(N)ncnc32)cc1)N1CCc2nn(C)c(Cc3ccccc3)c2C1=O` has a remaining binding of 65% (binding; competition with immobilised ligand; 0.1 µM).
`CN(C)c1nccc(-c2cnn3ncccc23)n1` gave a remaining binding of 37% (binding; 1 µM).
For `CNCc1ccccc1-c1csc([C@H](C)Nc2nc(C)nc3cc(OC)c(OC)cc23)c1`, the remaining binding was 99% (cell-free assay; competition with immobilised ligand; 1 µM).
For `C[C@@H]1CCN(c2nccc(-c3cnn4ncccc34)n2)C1`, the remaining binding was 100% (binding; 1 µM).
With `Nc1ncc2c(n1)-c1c([nH]c3ccc(C#CC4CC4)cc13)CCCC2` the remaining binding was 100% (binding; competition with immobilised ligand; 1 µM).
